One compound from ChEMBL document CHEMBL4680166, “Dual-functional conjugates improving cancer immunochemotherapy by inhibiting tubulin polymerization and indoleamine-2,3-dioxygenase” (Eur J Med Chem, 2020) can be followed below.

Series [1] has as its system HeLa. Nature of the series: Anticancer activity against human HeLa cells assessed as inhibition of cell proliferation measured after 72 hrs by MTT assay. The format is functional, cell-based. Summed up: (§1)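 Cells (A549, PC-3, HeLa, HUVEC) grown in DMEM with 10% FBS at 37 °C, 5% CO₂. Seeded at 5 × 10⁴ cells/well and allowed 24 h to attach, then exposed 72 h to a concentration series from DMSO stocks. MTT was added for 4 h and formazan dissolved in DMSO, read at 490 nm. Survival taken relative to untreated control. IC50 by Bliss method, three repeats.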
Background: Formazan colour is commonly taken as a measure of viable cells.

Series [2] in a line: Toxicity in BALB/c nude mouse […] with human HeLa cells assessed as body weight changes at 15 mg/kg/day, iv for 21 days. The format is organism-based. The note with it: in vivo, 504 h, time 21 day.
Series [3] in a line: Toxicity in BALB/c nude mouse transfected with human HeLa cells assessed as liver damage at 30 mg/kg/day, iv for 21 days by H&E staining based immunohistochemistry. The format is organism-based. As to conditions: in vivo, 504 h, time 21 day. An outline of the steps:
(§2)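 HeLa xenografts were grown s.c. in male BALB/c nude mice, which received i.v. tail-vein doses once daily for 21 days in Tween 80/saline vehicle, with saline controls. After 3 weeks the mice were sacrificed. Organs from one mouse per group were fixed in 4% paraformaldehyde, paraffin-embedded and sectioned. Sections were dewaxed, stained with Harris hematoxylin and eosin-phloxine, and examined microscopically for histopathologic changes.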

Series [4] concerns HeLa. As to the kind of experiment: Induction of apoptosis in human HeLa cells assessed as upregulation of Bax protein expression at 0.5 uM measured after 24 hrs by western blot analysis. The format is functional, cell-based. Summed up: (§3)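 HeLa cells were treated 24 h at 37 °C and lysed in buffer containing PMSF. Protein quantified by BCA, equal amounts separated by SDS-PAGE and transferred to nitrocellulose. Blocked in 5% milk, primary antibodies overnight at 4 °C, peroxidase secondary 2 h at 25 °C. Detection by chemiluminescence, β-actin as loading control.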
A general note: In western blotting, separated proteins are transferred to a membrane and probed.

In series [5] the test system is HeLa. Nature of the series: Antitumor activity against human HeLa cells xenografted in iv dosed BALB/c mouse assessed as inhibition of tumor growth administered once daily for 21 days by caliper analysis. The format is functional, organism-based. As to conditions: dose 15-30 mg/kg/day, time 21.0 day. An outline of the steps: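 Male BALB/c nude mice, five weeks old, 18-22 g. Inoculated subcutaneously in the right armpit with 1 × 10⁷ HeLa cells/0.1 mL. At 120-150 mm³, randomized to four groups of five. Once-daily tail-vein injection for 21 days in Tween 80/physiological saline; controls received saline. Tumor volume measured every 2 days by caliper, V = AB²/2.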
For orientation: A xenograft is tissue or cells of one species grown in another, often human tumour cells in immunodeficient mice.

A short description of series [6]: Toxicity in BALB/c nude mouse transfected with human HeLa cells assessed as liver damage at 15 mg/kg/day, iv for 21 days by H&E staining based immunohistochemistry. The format is organism-based. The note with it: in vivo, 504 h, time 21 day. Summed up: (§4)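 After 3 weeks of daily iv dosing of HeLa-xenografted nude mice, organs were taken from one mouse per group. Fixed in 4% paraformaldehyde, paraffin-embedded and sectioned. Stained with Harris hematoxylin and eosin-phloxine, then examined microscopically for histopathology.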

In series [7] the test system is HeLa. As to the kind of experiment: Induction of apoptosis in human HeLa cells assessed as upregulation of PARP protein expression at 0.5 uM measured after 24 hrs by western blot analysis. The format is functional, cell-based. Summed up:
as §3

Series [8] deals with HeLa. Nature of the series: Induction of apoptosis in human HeLa cells assessed as late apoptotic cells at 0.5 uM measured after 24 hrs by Annexin-V-FITC and PI staining based flow cytometry (reference value: 0.199%). The format is functional. Summed up: (§5)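 HeLa cells were treated 24 h, washed twice in PBS and resuspended in binding buffer. Stained with annexin V-FITC and PI for 30 min in the dark at room temperature, then analysed by flow cytometry.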

The test system of series [9] is HeLa. As to the kind of experiment: Induction of cell cycle arrest in human HeLa cells assessed as accumulation at G1 phase at 0.5 uM measured after 24 hrs by propidium iodide/RNAse staining based flow cytometry (reference value: 61.5%). The format is functional.
A short description of series [10]: Toxicity in BALB/c nude mouse transfected with human HeLa cells assessed as spleen damage at 15 mg/kg/day, iv for 21 days by H&E staining based immunohistochemistry. The format is organism-based. As to conditions: in vivo, 504 h, time 21 day. An outline of the steps: as §4
Series [11] can be described thus: Antitumor immunity against IFN-gamma stimulated human HeLa cells co-cultured with PHA-M-stimulated human PBMC cells assessed as induction of CD3+ T cell proliferation at 0.1 uM preincubated for 2 days measured after co-culturing with PBMC for 6 days by flow cytometry (reference value: 6 to 6.2%). As to conditions: time 8 day. The format is functional.
In series [12] the test system is HeLa. Nature of the series: Induction of intracellular reactive oxygen species generation in human HeLa cells at 0.5 uM measured after 24 hrs by DCFH-DA staining based flow cytometry (reference value: 6.47%). The format is functional.
Series [13] relates to HeLa. Nature of the series: Induction of apoptosis in human HeLa cells assessed as viable cells at 0.5 uM measured after 24 hrs by Annexin-V-FITC and PI staining based flow cytometry (reference value: 96.3%). The format is functional. The note with it: read-out: Activity. Summed up:
as §5

Series [14] deals with A549. Nature of the series: Anticancer activity against human A549 cells assessed as inhibition of cell proliferation measured after 72 hrs by MTT assay. The format is functional, cell-based. As to conditions: A549, 72 h. An outline of the steps:
as §1

Series [15] has as its system HeLa. Nature of the series: Inhibition of IDO1 expression in hIFNgamma-stimulated human HeLa cells at 0.5 uM measured after 24 hrs by western blot assay. The format is functional. Summed up: as §3
The nature of series [16]: Toxicity in BALB/c nude mouse transfected with human HeLa cells assessed as kidney damage at 15 mg/kg/day, iv for 21 days by H&E staining based immunohistochemistry. The format is organism-based. As to conditions: in vivo, 504 h, time 21 day. An outline of the steps:
as §4

For series [17], the system named is HeLa. Nature of the series: Induction of apoptosis in human HeLa cells assessed as down regulation of Bcl-2 protein expression at 0.5 uM measured after 24 hrs by western blot analysis. The format is functional, cell-based. An outline of the steps: as §3
Series [18] has as its system HeLa. As to the kind of experiment: Induction of cell cycle arrest in human HeLa cells assessed as accumulation at S phase at 0.5 uM measured after 24 hrs by propidium iodide/RNAse staining based flow cytometry (reference value: 27.8%). The format is functional.
The subject of series [19] is HeLa. Nature of the series: Induction of apoptosis in human HeLa cells assessed as cell membrane integrity loss, chromatin condensation and apoptotic body formation by measuring strengthened orange fluorescence intensity at 0.5 uM measured after 24 hrs by AO/EB dual staining based fluorescence microscopy. The format is functional.
Series [20] in a line: Toxicity in BALB/c nude mouse transfected with human HeLa cells assessed as heart damage at 30 mg/kg/day, iv for 21 days by H&E staining based immunohistochemistry. The format is organism-based. As to conditions: in vivo, 504 h, time 21 day. An outline of the steps: as §2
The subject of series [21] is HeLa. Nature of the series: Induction of apoptosis in human HeLa cells assessed as upregulation of caspase-3 protein expression at 0.5 uM measured after 24 hrs by western blot analysis. The format is functional, cell-based. Summed up:
as §3

Active and inactive are the calls of the source. No cut-off for these calls is given here.

The term IC50 denotes the point on the concentration scale where inhibition reaches its midpoint. Consider `COc1ccc(/C=C\c2cc(OC)c(OC)c(OC)c2)cc1OC(=O)c1cccc(Cn2cc(CCOC(=O)[C@H](N)Cc3cn(C)c4ccccc34)nn2)c1`, for which the IC50 came out at 70 nM in [1] and 220 nM in series [14]. Moreover, the Activity result in [2] is “Non-Toxic”; in series [3], “Non-Toxic”; in series [5], “Dose-dependent effect”; in [6], “Non-Toxic”; in series [8] it was 11%; in series [9], 6.69%. Besides, the Activity result in series [10] is “Non-Toxic”; in series [11], 40.3%; in series [12], 49.7%; in series [16], “Non-Toxic”; in series [18] it was 17.05%; in series [20] it was “Non-Toxic”. The outcome in series [4], in series [7], in [17], in series [19] and in series [21] was Active. Also, the viability at 0.5 µM in [13] turned out to be 47.3%. Further, the inhibition entry in [15] was “Active”.
